Bioassay records as filed in PubChem.
PAFAH1B2 FP inh: inhibitors of human PAFAH1B2. recombinant PAFAH1B2, FP-rhodamine activity probe, fluorescence polarization. 340,000 tested, 1.2% active. P68402. inhibition, % at 3.39 µM;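 active = inhibition above the mean of all tested compounds plus 3 SD, cut at about 24% in these data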;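 also: 0% = enzyme with DMSO and 100% = wells lacking PAFAH1B2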
PAFAH2 inh: PAFAH2 (human) inhibition. Q99487. recombinant PAFAH2, FP-rhodamine activity probe, fluorescence polarization. inhibition, % at 3.39 µM. 340,000 tested, 0.99% active. AID 492956;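 active = inhibition above the mean over all tested compounds plus 3 SD, cut at about 30% in these data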;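 also: inhibitors block probe labeling of enzyme so polarization drops; 0% = enzyme with DMSO and 100% = wells lacking PAFAH2 protein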
PAFAH1B3 inh: blocks human PAF acetylhydrolase 1B catalytic subunit 3 | recombinant PAFAH1B3, FP-rhodamine probe, fluorescence polarization | inhibition, % at 3.39 µM | 340,000 tested, 0.28% active;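 active = inhibition above the screen-wide average of all tested compounds plus 3 SD, cut at about 25% in these data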;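 also: 0% = enzyme with DMSO only and 100% = wells lacking PAFAH1B3 protein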
Target sequence (Q15102 whole entry, looked up): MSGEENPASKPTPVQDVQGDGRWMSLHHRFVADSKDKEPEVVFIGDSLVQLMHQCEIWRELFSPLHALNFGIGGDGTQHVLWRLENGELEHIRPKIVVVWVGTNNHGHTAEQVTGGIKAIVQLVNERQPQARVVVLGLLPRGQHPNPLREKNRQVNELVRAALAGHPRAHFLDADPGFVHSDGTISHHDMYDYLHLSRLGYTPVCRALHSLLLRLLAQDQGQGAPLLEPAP
pPAFAH inh: pPAFAH (human) enzyme inhibition | recombinant pPAFAH, FP-rhodamine probe fluorescence polarization | Q13093 | 330,000 tested, 1.5% active | inhibition, % at 3.39 µM;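 active = inhibition above the mean inhibition across the screen plus 3 SD, cut at about 25% in these data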;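 also: inhibitors block binding of the rhodamine activity-based probe so polarization drops; 0% = enzyme with DMSO and 100% = wells lacking pPAFAH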
ASAP1 inh: ASAP1 ArfGAP inhibition. inhibition, % at 16.5 µM. AID 624377. ASAP1-stimulated ARF1 GTP hydrolysis, GDP FP detection. Q9ULH1. 360,000 tested, 0.19% active; in the data active = inhibition above about 25%;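 also: 0% = vehicle with enzyme and substrate and 100% = no enzyme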
Target sequence (Q9ULH1 325-724 limits assumed): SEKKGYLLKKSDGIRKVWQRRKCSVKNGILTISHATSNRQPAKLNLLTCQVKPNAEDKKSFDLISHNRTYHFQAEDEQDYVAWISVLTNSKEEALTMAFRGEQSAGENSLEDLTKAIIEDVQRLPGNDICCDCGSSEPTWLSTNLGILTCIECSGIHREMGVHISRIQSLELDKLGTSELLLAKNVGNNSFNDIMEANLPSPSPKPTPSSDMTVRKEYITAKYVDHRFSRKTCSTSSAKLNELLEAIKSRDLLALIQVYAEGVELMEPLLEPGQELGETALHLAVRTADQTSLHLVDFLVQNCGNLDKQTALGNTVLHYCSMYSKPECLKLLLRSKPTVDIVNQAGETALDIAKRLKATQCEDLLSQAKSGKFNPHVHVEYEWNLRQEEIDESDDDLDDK
ARFGAP1 inh: inhibitors of rat ARFGAP1; Q62848; Arfgap1-stimulated ARF1 GTP hydrolysis, GDP FP detection; 360,000 tested, 0.26% active; inhibition, % at 16.5 µM;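 active = inhibition above a per-plate limit, mean inhibition of low control wells plus 3 SD, cut at about 25% in these data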;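 also: 0% = DMSO wells with enzyme and 100% = wells lacking Arfgap1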
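system = rat Arfgap1 catalytic domain, aa 1-136 | technique = FP, GDP Alexa 633 tracer displaced from anti-GDP antibody, 620/688 nm | compound = one concentration, 16.5 µM, DMSO 1.26% | medium = HEPES-based buffer, pH 7.5 | timing = compound-enzyme preincubation 20 min, reaction 120 min, detection 60 min, 25 °C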
The depositor's hits bear a star; x = no result given. Most compounds without a hit are left out; they make up all but 2.7% or so of the library.

SMILES	PAFAH1B2 FP inh	PAFAH2 inh	PAFAH1B3 inh	pPAFAH inh	ASAP1 inh	ARFGAP1 inh
CC(C)c1ccc(S(=O)(=O)/N=C2\C=C(NS(=O)(=O)c3ccccc3)C(=O)c3ccccc32)cc1	23	26	-2	26*	10	-12
Cc1ccc(S(=O)(=O)N2[C@@H](c3ccc(C(C)(C)C)cc3)C(C(=O)O)=CC[C@H]2c2cccc(Cl)c2)cc1	78*	6	-3	18	-3	-5
COc1ccc(C2CC(c3ccccc3)=NN2C(=O)COC(=O)c2cccnc2Cl)cc1 (stereo not drawn)	3	2	-1	-6	-2	6
CCOC(=O)/C=C(\C)Sc1cc(O)c2ccccc2c1O	19	31*	36*	x	29*	21
COc1ccc(C2=Nn3c(nnc3-c3ccco3)SC2)cc1	7	7	11	7	11	-5
O=c1[nH][nH]c(C(F)(F)F)c1C=Nc1ccccc1	7	2	7	1	0	2
CCC(=O)Nc1cccc(C(=O)OCC(=O)c2ccccc2Cl)c1	-1	41*	5	3	3	6
CN(CC(=O)Nc1cccc(F)c1)C(=O)CCNC(=O)c1ccco1	4	-2	7	1	-10	0
O=C(Nc1nccs1)c1cccc(N2C(=O)c3cccc4c([N+](=O)[O-])ccc(c34)C2=O)c1	13	1	24	-3	10	4
Cc1ccc2c(c1)C1C=CCC1C(C(=O)O)N2 (stereo not drawn)	x	x	x	61*	x	x
Cc1ccc(S(=O)(=O)N2CCOCC2)cc1NC(=O)COC(=O)c1cncc(Br)c1	-2	6	12	4	-9	5
O=S(=O)(NCc1ccc(F)cc1)c1ccccc1Br	25*	1	4	1	9	5
NS(=O)(=O)c1ccc(CNS(=O)(=O)c2ccc(Cl)nc2)cc1	4	-1	8	2	1	2
O=C(CCS(=O)(=O)c1ccc2c(c1)NC(=O)CS2)NCCc1ccc(Cl)cc1	26*	1	6	5	2	6
Cc1ccc(O)c(N=Cc2cc(Cc3ccccc3)cc([N+](=O)[O-])c2O)c1	34*	22	11	x	2	-18
Cc1ccc(S(=O)(=O)NC(C)c2ccccc2)cc1[N+](=O)[O-] (stereo not drawn)	24*	5	1	0	15	4
COc1cc(/C=C2\SC(=O)N(c3ccc(Cl)cc3)C2=O)cc([N+](=O)[O-])c1O	8	19	12	x	-7	-19
O=C(C[C@H]1C/C=C\C[C@H](NC(=O)OCC2c3ccccc3-c3ccccc32)C(=O)O[C@H](c2ccccc2)CNC1=O)N[C@H](CO)Cc1ccccc1	-6	-4	-8	-3	x	x
COc1ccccc1OCCC(=O)OCC(=O)Nc1ncc(Cl)cc1Cl	0	15	0	26*	-5	6
CC(C)=C1C(=O)NN(c2cccc(Cl)c2)C1=O	8	9	6	23	-4	-18
COC(=O)c1cc2c(c3c4ccccc4n(S(=O)(=O)c4ccc(C)cc4)c13)C(=O)N(CC(C)C)C2	x	x	x	x	-2	-5
Cc1noc(C)c1S(=O)(=O)N1CCCC(C(=O)NCCc2ccccc2)C1 (stereo not drawn)	4	4	3	-1	8	0
Cc1nonc1CN(C)C(=O)c1cc(COc2ccc(F)cc2Cl)on1	-6	-6	14	26*	6	-4
COc1ccc(Cl)cc1C(=O)Nc1ccc(NC(C)=O)cc1	-5	5	8	-2	-16	-9
Cc1cc(NS(=O)(=O)c2ccccc2)ccc1NS(=O)(=O)c1ccccc1	28*	12	5	x	-9	13
SMILES	PAFAH1B2 FP inh	PAFAH2 inh	PAFAH1B3 inh	pPAFAH inh	ASAP1 inh	ARFGAP1 inh
Cc1ccc(NS(=O)(=O)c2cccs2)c(C)c1	4	-12	4	28*	-4	3
O=C(O)CC(NS(=O)(=O)c1ccc(Br)cc1)c1ccco1 (stereo not drawn)	28*	7	1	0	-10	2
O=C(CSc1nc2ccccc2s1)NNC(=S)Nc1ccc(Br)cc1	24*	4	7	20	-9	2
Nc1nc2c(ncn2[C@@H]2O[C@H](C(=O)N[C@H](Cc3ccccc3)C(=O)NCc3ccc4c(c3)OCO4)[C@@H](O)[C@H]2O)c(=O)[nH]1	x	x	x	x	-2	-7
Cc1cc(C)c2c(-n3cccc3)c(C(=O)NNS(=O)(=O)c3ccc(Cl)cc3)sc2n1	37*	8	2	7	-3	9
COC(=O)[C@@]1(Cc2ccc(OC)cc2)[C@H]2c3cc(C(=O)N4CCCC4)n(Cc4ccc(C)c(F)c4F)c3C[C@H]2CN1C(=O)c1ccccc1	x	x	x	x	3	3
CCCCCCCCCCS(=O)(=O)N/N=C/c1ccc([N+](=O)[O-])cc1	30*	2	8	10	-4	-6
COc1cc2c(c(OC3OC(CO)C(O)C(O)C3O)c1)C(=O)CC(c1ccc(O)cc1)O2 (stereo not drawn)	x	x	x	x	-1	-8
COc1ccc2nc(-c3ccco3)c(-c3ccco3)nc2c1	26*	56*	33*	47*	-19	-31
CCCCCCc1ccc(-c2ccc(C#N)cc2)cc1	x	x	x	x	3	10
Cc1ccc(S(=O)(=O)NC(CC(=O)O)c2ccco2)cc1 (stereo not drawn)	9	-3	-3	6	7	-6
O=C(Cc1c[nH]c2ccccc12)Nc1ccc(Nc2cccnc2)c(-c2ccc(Cl)c(Cl)c2)c1	x	x	x	x	0	16
O=C1c2ccccc2C2Cc3nnccc3CN12 (stereo not drawn)	x	x	x	x	-8	11
CC(NC(=O)Cn1c(=O)[nH]c2ccsc2c1=O)C12CC3CC(CC(C3)C1)C2 (stereo not drawn)	28*	27	9	14	-5	3
O=C1NN(c2cccc(Br)c2)C(=O)/C1=C/c1ccc(-c2cc([N+](=O)[O-])ccc2O)o1	17	47*	31*	28*	x	x
O=S(=O)(c1ccc(Br)cc1)N1CCn2c(nc3ccccc32)C1	29*	8	8	0	-7	1
Cc1ccc(NS(=O)(=O)c2ccc3c(c2)NC(=O)CCS3)c(Cl)c1	4	8	-1	6	-1	-2
Cc1nnc(NC(=O)CC23CC4CC(CC(C4)C2)C3)s1	28*	3	7	3	7	4
CCOC1CCCc2oc(-c3ccc(OC)cc3)c(C(=O)NCCCCO)c21 (stereo not drawn)	x	x	x	x	2	-4
O=C(NCC(c1ccco1)N1CCCCC1)c1ccc(S(=O)(=O)Nc2ccccc2)cc1 (stereo not drawn)	1	0	2	30*	-4	1
CCOc1ccc(NC(=O)C23CC4CC(C2)CC(c2ccccc2)(C4)C3)cc1	27*	5	8	4	-17	6
